In ChEMBL document CHEMBL1140177 (J Med Chem, 2008):
pIC50: −log10 of the molar value. ≈ marks a conversion by molar mass, not a printed value.

Columns and labels:
[1] = system: Human immunodeficiency virus 1; assay: Antiviral activity against wild type HIV1 infected in human MT4 cells after 72 hrs in presence of 10% fetal bovine serum; format: functional; conditions: Human immunodeficiency virus 1, MT4, 72 h; read-out: CIC95
Method in brief: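 MT-4 human T-lymphoid cells in RPMI 1640 with 10% FBS. CIC95 is the concentration that inhibits viral spread by >95%. Values are either geometric means of two determinations or given with standard deviations for n > 3 or n > 50.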

[2] = system: Human immunodeficiency virus 1; assay: Antiviral activity against HIV1 with reverse transcriptase K103N mutant infected in human MT4 cells after 72 hrs in presence of 10% fetal bovine serum; format: functional; conditions: Human immunodeficiency virus 1, MT4, 72 h; read-out: CIC95
Method in brief: (§1)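 Mutant HIV-1 spread was assayed in MT-4 human T-lymphoid cells kept in RPMI 1640 with 10% FBS. CIC95 is the concentration that inhibits viral spread by >95%. Values are geometric means of two determinations, or mean with standard deviation where n > 3. Cytotoxicity was checked up to an assay limit of 8.3 µM.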

[3] = system: Human immunodeficiency virus 1; assay: Antiviral activity against HIV1 with reverse transcriptase Y181C mutant infected in human MT4 cells after 72 hrs in presence of 10% fetal bovine serum; format: functional; conditions: Human immunodeficiency virus 1, MT4, 72 h; read-out: CIC95; method in brief: as §1
[4] = system: Human immunodeficiency virus 1; assay: Antiviral activity against wild type HIV1 infected in human MT4 cells after 72 hrs in presence of 50% normal human serum; format: functional; conditions: Human immunodeficiency virus 1, MT4, 72 h; read-out: CIC95
Method in brief: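 MT-4 human T-lymphoid cells in RPMI 1640 with 50% NHS. CIC95 is the concentration that inhibits viral spread by >95%. Values are either geometric means of two determinations or given with standard deviations for n > 3 or n > 50.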

[5] = AUC in Sprague-Dawley rat at 10 mg/kg, po; format: ADME, organism-based; design: dose 10 mg/kg, route oral; conditions: plasma
[6] = Oral bioavailability in Sprague-Dawley rat at 10 mg/kg; format: ADME, organism-based; conditions: in vivo
[7] = AUC in rhesus monkey at 10 mg/kg, po; format: ADME, organism-based, Macaca mulatta; design: dose 10 mg/kg, route oral; conditions: plasma
[8] = Oral bioavailability in rhesus monkey at 10 mg/kg; format: ADME, organism-based, Macaca mulatta; conditions: in vivo
[9] = system: Rattus norvegicus; assay: Half life in Sprague-Dawley rat at 10 mg/kg, po and 3 mg/kg, iv; format: ADME, organism-based; conditions: in vivo
Method in brief: (§2)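 Three Sprague-Dawley rats, averaged. Oral dose 10 mpk in 0.5% methocel; intravenous dose 3 mpk in DMSO. Individual values within 25% of mean.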

[10] = Clearance in Sprague-Dawley rat at 10 mg/kg, po and 3 mg/kg, iv; format: ADME, organism-based; conditions: in vivo; method in brief: as §2
[11] = Volume of distribution in Sprague-Dawley rat at 10 mg/kg, po and 3 mg/kg, iv; format: ADME, organism-based; conditions: in vivo; method in brief: as §2
[12] = system: Canis familiaris; assay: Half life in Beagle dog at 10 mg/kg, po and 2 mg/kg, iv; format: ADME, organism-based, Canis lupus familiaris; conditions: in vivo
Method in brief: (§3)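 Three beagle dogs, averaged. Oral dose 10 mpk in 0.5% methocel; intravenous dose 2 mpk in DMSO. Individual values within 25% of mean.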

[13] = Clearance in Beagle dog at 10 mg/kg, po and 2 mg/kg, iv; format: ADME, organism-based, Canis lupus familiaris; conditions: in vivo; method in brief: as §3
[14] = AUC in Beagle dog at 10 mg/kg, po; format: ADME, organism-based, Canis lupus familiaris; design: dose 10 mg/kg, route oral; conditions: plasma; method in brief: as §3
[15] = Volume of distribution in Beagle dog at 10 mg/kg, po and 2 mg/kg, iv; format: ADME, organism-based, Canis lupus familiaris; conditions: in vivo; method in brief: as §3
[16] = Oral bioavailability in Beagle dog at 10 mg/kg; format: ADME, organism-based, Canis lupus familiaris; conditions: in vivo; method in brief: as §3
[17] = Clearance in rhesus monkey at 10 mg/kg, po and 2 mg/kg, iv; format: ADME, organism-based, Macaca mulatta; conditions: in vivo
[18] = Volume of distribution in rhesus monkey at 10 mg/kg, po and 2 mg/kg, iv; format: ADME, organism-based, Macaca mulatta; conditions: in vivo
[19] = Solubility at pH 2; format: physicochemical; conditions: buffer
[20] = system: Human immunodeficiency virus 1; assay: Antiviral activity against wild type HIV1 in presence of 40% normal human serum; format: functional, organism-based
Method in brief: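 Monogram Bioscience PhenoScreen cell-culture assay run with 40% NHS. […] Value is the geometric mean of n = 2.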

[21] = system: Human immunodeficiency virus 1; assay: Antiviral activity against HIV1 with reverse transcriptase G190A mutant in presence of 40% normal human serum; format: functional, organism-based
[22] = system: Human immunodeficiency virus 1; assay: Antiviral activity against HIV1 with reverse transcriptase G190S mutant in presence of 40% normal human serum; format: functional, organism-based
[23] = system: Human immunodeficiency virus 1; assay: Antiviral activity against HIV1 with reverse transcriptase L100I mutant in presence of 40% normal human serum; format: functional, organism-based
[24] = system: Human immunodeficiency virus 1; assay: Antiviral activity against HIV1 with reverse transcriptase K103N mutant in presence of 40% normal human serum; format: functional, organism-based
[25] = system: Human immunodeficiency virus 1; assay: Antiviral activity against HIV1 with reverse transcriptase Y181C mutant in presence of 40% normal human serum; format: functional, organism-based
[26] = system: Human immunodeficiency virus 1; assay: Antiviral activity against HIV1 with reverse transcriptase Y188L mutant in presence of 40% normal human serum; format: functional, organism-based
[27] = system: Human immunodeficiency virus 1; assay: Antiviral activity against HIV1 with reverse transcriptase V106A mutant in presence of 40% normal human serum; format: functional, organism-based
[28] = system: Human immunodeficiency virus 1; assay: Antiviral activity against HIV1 with reverse transcriptase V179E mutant in presence of 40% normal human serum; format: functional, organism-based
[29] = system: Human immunodeficiency virus 1; assay: Antiviral activity against HIV1 with reverse transcriptase P236L mutant in presence of 40% normal human serum; format: functional, organism-based
[30] = system: Human immunodeficiency virus 1; assay: Antiviral activity against HIV1 with reverse transcriptase F227L mutant in presence of 40% normal human serum; format: functional, organism-based
[31] = system: Human immunodeficiency virus 1; assay: Antiviral activity against HIV1 with reverse transcriptase K101E/G190A mutant in presence of 40% normal human serum; format: functional, organism-based
[32] = system: Human immunodeficiency virus 1; assay: Antiviral activity against HIV1 with reverse transcriptase K103N/G190A mutant in presence of 40% normal human serum; format: functional, organism-based
[33] = system: Human immunodeficiency virus 1; assay: Antiviral activity against HIV1 with reverse transcriptase K103N/P225H mutant in presence of 40% normal human serum; format: functional, organism-based
[34] = system: Human immunodeficiency virus 1; assay: Antiviral activity against HIV1 with reverse transcriptase K103N/V179E mutant in presence of 40% normal human serum; format: functional, organism-based
[35] = system: Human immunodeficiency virus 1; assay: Antiviral activity against HIV1 with reverse transcriptase K103N/Y181C mutant in presence of 40% normal human serum; format: functional, organism-based
[36] = system: Human immunodeficiency virus 1; assay: Antiviral activity against HIV1 with reverse transcriptase Y181C/G190A mutant in presence of 40% normal human serum; format: functional, organism-based
[37] = system: Human immunodeficiency virus 1; assay: Antiviral activity against HIV1 with reverse transcriptase K103N/Y181C/G190A mutant in presence of 40% normal human serum; format: functional, organism-based
[38] = organism: Canis familiaris; assay: Toxicity in cardiovascular dog model assessed as effect on QTc intervals; format: organism-based, Canis lupus familiaris, Heart; conditions: in vivo
Method in brief: (§4)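 Conscious dog cardiovascular model, with QTc, heart rate and blood pressure monitored at plasma levels up to 55 µM.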

[39] = organism: Canis familiaris; assay: Toxicity in cardiovascular dog model assessed as effect on heart rate; format: organism-based, Canis lupus familiaris; conditions: in vivo; method in brief: as §4
[40] = organism: Canis familiaris; assay: Toxicity in cardiovascular dog model assessed as effect on blood pressure; format: organism-based, Canis lupus familiaris; conditions: in vivo; method in brief: as §4
[41] = target: Human immunodeficiency virus type 1 reverse transcriptase (Human immunodeficiency virus 1, UniProt Q72547); assay: Inhibition of wild type HIV1 RT polymerase by SPA
[42] = target: Human immunodeficiency virus type 1 reverse transcriptase (Human immunodeficiency virus 1, UniProt Q72547, K103N); assay: Inhibition of HIV1 RT polymerase K103N mutant by SPA
[43] = target: Human immunodeficiency virus type 1 reverse transcriptase (Human immunodeficiency virus 1, UniProt Q72547, Y181C); assay: Inhibition of HIV1 RT polymerase Y181C mutant by SPA

In the case of `N#Cc1cc(Cl)cc(Oc2cc(OCc3n[nH]c4ccccc34)ccc2Cl)c1`, the IC95 [1] was 22.6 nM, the IC95 [2] was 33 nM and the IC95 [3] was 102 nM. The IC95 [4] was 114 nM.

For `N#Cc1cc(Cl)cc(Oc2cc(OCc3n[nH]c4nc(N)ccc34)ccc2Cl)c1`, the IC95 [1] was 8.4 nM, the IC95 [2] was 11.4 nM and the IC95 [3] was 19 nM. It also gave an IC95 [4] of 34 nM, an AUC [5] of 22.7 µM·h and a bioavailability [6] of 52%. It also gave an AUC [7] of 0.3 µM·h, a bioavailability [8] of 1% and a t1/2 [9] of 3.5 h. The clearance [10] was 9 mL/min/kg, the Vd [11] was 2 L/kg and the t1/2 [12] was 3.9 h. The clearance [13] was 5.8 mL/min/kg, the AUC [14] was 31.3 µM·h and the Vd [15] was 1.7 L/kg. It also gave a bioavailability [16] of 47%, a clearance [17] of 15.8 mL/min/kg and a Vd [18] of 1.9 L/kg. It also gave a solubility [19] of 10 µg/mL (≈ 23.5 µM), a pIC50 [20] of 8.87 and a pIC50 [21] of 8.82. For the same compound, the pIC50 [22] was 8.12, the pIC50 [23] was 8.74 and the pIC50 [24] was 8.36. The pIC50 [25] was 8.25, the pIC50 [26] was under 6.00 and the pIC50 [27] was 6.83. For the same compound, the pIC50 [28] was 8.30, the pIC50 [29] was 8.38 and the pIC50 [30] was 9.15. For the same compound, the pIC50 [31] was 8.00, the pIC50 [32] was 8.02 and the pIC50 [33] was 8.92. It also gave a pIC50 [34] of 8.02, a pIC50 [35] of 7.08 and a pIC50 [36] of 7.83. The pIC50 [37] was 7.01, the Activity [38] was “Non-toxic” and the Activity [39] was “Non-toxic”. The Activity [40] was “Non-toxic”.

With `N#Cc1cc(Cl)cc(Oc2cc(OCc3n[nH]c4ccncc34)ccc2Cl)c1` the pIC50 [41] was 8.92, the pIC50 [42] was 8.42 and the pIC50 [43] was 8.21. For the same compound, the IC95 [1] was 169 nM, the IC95 [2] was 922 nM and the IC95 [3] was 278 nM. It also gave an IC95 [4] of 307 nM.
